Target: Nuclear receptor ROR-alpha (Homo sapiens) (UniProt P35398)
Assay: direct binders of RORa ligand-binding domain, late-stage follow-up, orthogonal assay for RORA inverse agonist project, biochemical, [3H]25-hydroxycholesterol, radioligand competition, GST-RORa LBD (AID 504906)
Details: [3H]25-hydroxycholesterol displacement
Outline: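 Material: purified GST-tagged human RORα ligand-binding domain, residues 304-556, E. coli-expressed / Reagent: 3 nM [3H]25-hydroxycholesterol / Technique: GF/B filter capture of bound radioligand / Evaluation: Ki via mixed-inhibition model regression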

Nuclear receptor ROR-alpha (Homo sapiens), sequence (P35398 whole entry, looked up, the tested form may be a part): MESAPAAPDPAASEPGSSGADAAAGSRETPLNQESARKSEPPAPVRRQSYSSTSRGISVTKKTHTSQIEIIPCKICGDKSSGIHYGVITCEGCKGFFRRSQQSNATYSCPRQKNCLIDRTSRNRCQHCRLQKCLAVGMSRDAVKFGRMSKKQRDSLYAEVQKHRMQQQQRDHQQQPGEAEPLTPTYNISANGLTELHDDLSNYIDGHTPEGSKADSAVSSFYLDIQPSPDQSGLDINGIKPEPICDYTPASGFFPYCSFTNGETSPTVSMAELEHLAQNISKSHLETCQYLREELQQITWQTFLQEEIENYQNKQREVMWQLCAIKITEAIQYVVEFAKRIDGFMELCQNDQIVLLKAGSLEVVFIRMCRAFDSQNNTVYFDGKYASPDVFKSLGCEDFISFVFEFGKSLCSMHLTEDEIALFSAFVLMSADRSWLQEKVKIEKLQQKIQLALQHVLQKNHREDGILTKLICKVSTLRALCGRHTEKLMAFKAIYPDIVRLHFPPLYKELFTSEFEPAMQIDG

## O=S(=O)(Nc1ccc(C(O)(C(F)(F)F)C(F)(F)F)cc1)c1cccs1
  Ki: 220 nM

From PubChem BioAssay AID504906 (The Scripps Research Institute Molecular Screening Center, 2011)
